Compounds with a hit are over-represented: about 0.44% of the library has one in this group of screens.
PDI turbidity: inhibitors of human PDI, primary screen, biochemical, turbidity, single point, plate reader | 350,000 tested, 0.052% active | PDI insulin aggregation turbidity, A650, 90 min | Protein disulfide-isomerase (Homo sapiens), P07237 | inhibition, % at 10 µM;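 active means mean inhibition across replicates of 30% or more, whatever share of single replicates reach that level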
Target sequence (P07237 whole entry, looked up): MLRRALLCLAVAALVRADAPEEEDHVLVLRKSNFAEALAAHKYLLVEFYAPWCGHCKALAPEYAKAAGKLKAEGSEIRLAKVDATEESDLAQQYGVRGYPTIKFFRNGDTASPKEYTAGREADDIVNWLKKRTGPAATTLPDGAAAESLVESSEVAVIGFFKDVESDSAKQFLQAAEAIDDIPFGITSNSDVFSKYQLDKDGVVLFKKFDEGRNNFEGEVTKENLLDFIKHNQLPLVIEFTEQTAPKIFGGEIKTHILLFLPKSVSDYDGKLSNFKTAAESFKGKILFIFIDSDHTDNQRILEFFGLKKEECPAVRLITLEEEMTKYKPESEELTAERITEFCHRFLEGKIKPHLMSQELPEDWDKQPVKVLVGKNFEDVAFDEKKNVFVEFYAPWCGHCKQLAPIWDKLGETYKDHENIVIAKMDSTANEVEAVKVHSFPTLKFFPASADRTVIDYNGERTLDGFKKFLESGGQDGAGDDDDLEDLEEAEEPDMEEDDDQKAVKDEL
ERp5 inh: inhibitors of ERp5-driven insulin aggregation, primary screen, biochemical, turbidity, absorbance 650 nm, single point; inhibition, % at 9.99 µM; Protein disulfide-isomerase A6 (Homo sapiens), Q15084; 350,000 tested, 0.05% active; 90 min;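 active means mean replicate inhibition above about 25%, with every replicate also reaching it, limit read from the data, passing the limit was not always enough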
PglD inh: C. jejuni PglD acetyltransferase inhibitors, primary screen, biochemical, DTNB colorimetric, single point; UDP-N-acetylbacillosamine N-acetyltransferase PglD (Campylobacter jejuni); purified PglD enzyme, DTNB colorimetric CoA detection; inhibition, % at 12.5 µM; 360,000 tested, 0.098% active; in the data active means inhibition above about 16%, passing the limit was not always enough
S100A4 inh HTS: inhibitors of S100A4-myosin IIA peptide binding, primary screen, biochemical, fluorescence polarization, TAMRA-MyoIIA peptide | Protein S100-A4 (Homo sapiens), P26447 | inhibition, % at 10.7 µM | 360,000 tested, 0.14% active | AID 652163, 2013;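 active means mean inhibition of at least 70% across replicates, with every replicate also reaching that level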
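Test system – S100A4 monomer (human) · Compound – single-point compound testing · Schedule – 5 min incubation before reading · Probe or stimulus – TAMRA-labelled myosin IIA heavy-chain peptide probe, 5 nM · Benchmarks – neutral control DMSO, positive control TFP · Medium – Calcium-containing HEPES buffer, pH 7.2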
FN deposition inh: inhibitors of fibronectin matrix deposition, primary screen, AH1F cells, Alexa488-fibronectin fluorescence, plate reader; AH1F fibroblasts, overnight; inhibition, % at 12.6 µM; 350,000 tested, 0.086% active; AID 743247, 2014;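 active means mean inhibition across replicates of 30% or more, regardless of how many single replicates reach that level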
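Material: AH1F fibroblast monolayer depositing Alexa488-labelled fibronectin into matrix | Input: 10000 AH1F cells/well | Medium: DMEM plus 2% serum, read in PBS | Reagent: Alexa488-fibronectin, 24 nM final in well | Compound dosing: One dose per compound, pinned | Schedule: 1 h adhesion, overnight exposure | Measured by: Fluorescence at 485 nm excitation, 525 nm emission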
RAD54 inh: inhibitors of human RAD54 branch migration, primary screen, biochemical, fluorescence, single point. DNA repair and recombination protein RAD54-like (Homo sapiens), Q92698. RAD54 Holliday junction branch migration, FAM/BHQ fluorescence. inhibition, % at 10.4 µM. 360,000 tested, 0.14% active. AID 602329, 2012;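 active means mean normalized replicate activity at least 40 and at least half of replicates scoring 40 or more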;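 further: inhibitors cause a drop in the FAM fluorescence signal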
Each line names hits and unclear results; the compound was inactive in the other large screens.

Cc1noc(C)c1S(=O)(=O)N(C)C[C@@H]1Oc2ccc(NC(=O)C3CC3)cc2CC(=O)N([C@@H](C)CO)C[C@H]1C	S100A4 inh HTS 142 (no result: PDI turbidity, FN deposition inh)
CCCNC(=O)N1[C@@H]2c3ccc(-c4ccccc4OC)c(=O)n3C[C@@H]2[C@@H](CO)[C@@H]1C(=O)NC1CCC1	S100A4 inh HTS 116 (no result: PDI turbidity, FN deposition inh)
C[C@]12CC[C@@H]3c4ccc(O)cc4CC[C@H]3[C@@H]1CC[C@@H]2OC(=O)CCC(=O)O	none
O=C(C[C@H]1CC[C@@H]2[C@H](COC[C@@H](O)CN2C(=O)Cc2ccccc2)O1)NC1CCCC1	S100A4 inh HTS 90 (no result: PDI turbidity)
COc1ccc2c3c(n(C)c2c1)[C@H](CO)N(C(=O)Nc1ccc(F)cc1)CC31CCN(C)CC1	none (no result: PDI turbidity, PglD inh, FN deposition inh, RAD54 inh)
C[C@H](NC(=O)C[C@H]1C[C@H]2c3cc(NC(=O)C4CCOCC4)ccc3O[C@H]2[C@H](CO)O1)c1ccccc1	none (no result: PDI turbidity, FN deposition inh)
COc1ccc2c3c([nH]c2c1)[C@@H](CO)N(C(=O)Nc1cccc(F)c1)CC31CN(S(=O)(=O)c2cccc(C)c2)C1	none (no result: PDI turbidity, PglD inh, FN deposition inh, RAD54 inh)
COc1ccc2c3c([nH]c2c1)[C@H](CO)N(S(C)(=O)=O)CC31CN(CC2CCOCC2)C1	S100A4 inh HTS 102 (no result: PDI turbidity, PglD inh, RAD54 inh)
COc1cccc(-c2ccc3n(c2=O)C[C@H]2[C@H](CO)[C@@H](C(=O)N4CCOCC4)N[C@@H]32)c1	S100A4 inh HTS 85 (no result: PDI turbidity, FN deposition inh)
O=C1NC(Cc2ccc(Cl)cc2)COCc2cnnn2CCC1c1ccccc1 (stereo unspecified)	S100A4 inh HTS 90 (no result: PDI turbidity, PglD inh, RAD54 inh)
CCCNC(=O)N1C[C@H](O)COC[C@@H]2O[C@H](CC(=O)N[C@H]3CCN(Cc4ccccc4)C3)CC[C@H]21	S100A4 inh HTS 87 (no result: PDI turbidity)
CCN1CCCC1CNC(=O)c1cc2c(-c3ccc(Cl)cc3)nn(C)c2s1 (stereo unspecified)	RAD54 inh 51 (no result: ERp5 inh, S100A4 inh HTS, FN deposition inh)
COc1ccc(N=C2S/C(=C\c3ccc(OCC(=O)O)cc3)C(=O)N2CCc2c[nH]c3ccccc23)cc1	ERp5 inh 31 (no result: PglD inh, FN deposition inh, RAD54 inh)
CCNC(=O)[C@H]1N[C@H]2c3ccc(-c4cccc(C(=O)N(C)C)c4)c(=O)n3C[C@H]2[C@@H]1CO	S100A4 inh HTS 83 (no result: PDI turbidity, FN deposition inh)
COc1ccc(C2c3ccc4ccccc4c3Oc3ncn(CCN4CCOCC4)c(=N)c32)cc1OC (stereo unspecified)	FN deposition inh 30 (no result: PglD inh, RAD54 inh)
CCCCn1cnc2c(c(-c3ccccc3)c(-c3ccccc3)n2Cc2ccco2)c1=N	FN deposition inh 39
Cc1ccc(N2CC(C(=O)Nc3ccncc3)CC2=O)cc1 (stereo unspecified)	none (no result: ERp5 inh, S100A4 inh HTS, FN deposition inh)
CCCN1C[C@H](C)[C@H](OC)CN(C)C(=O)c2ccc(NC(=O)c3ccccc3)cc2OC[C@@H]1C	none (no result: PDI turbidity)
CCOc1nc(N=C(N)N)nc2c(C)cccc12	RAD54 inh 60 (no result: ERp5 inh, S100A4 inh HTS, FN deposition inh)
CCc1c(C)n([O-])c2c([n+]1=O)CCC2	PDI turbidity 46 (no result: ERp5 inh, S100A4 inh HTS, FN deposition inh)
COCCCNC(=O)c1cc2cc3cc(OC)ccc3nc2o1	none
C[C@@H]1CN([C@@H](C)CO)C(=O)c2cc(C#CC3CCCCC3)cnc2O[C@@H]1CN(C)C(=O)Cc1ccccn1	none (no result: PDI turbidity)
Cc1ccc(-c2cc(NC=O)c3ncc(-c4cccc(C(=O)N(C)C)c4)n3c2)cc1	none
Cc1ccc(-c2ccc([C@H]3[C@@H](CO)N4C(=O)CN(C(=O)c5ccc(F)cc5)C[C@@H]34)cc2)cc1	none (no result: PDI turbidity, PglD inh, FN deposition inh, RAD54 inh)
COc1ccc2c3c(n(C)c2c1)[C@@H](CO)N(C(=O)Nc1ccc(F)cc1)CC31CCN(C)CC1	S100A4 inh HTS 82 (no result: PDI turbidity, PglD inh, FN deposition inh, RAD54 inh)
O=C(Nc1ccncc1)C1CC(=O)N(c2ccccc2)C1 (stereo unspecified)	ERp5 inh 28
C[C@H](CO)N1C[C@H](C)[C@H](CN(C)Cc2ccc(-c3ccccc3)cc2)Oc2ccc(NC(=O)CCCN(C)C)cc2C1=O	FN deposition inh 53 (no result: PDI turbidity)
CCOc1ccccc1Nc1cc(C)c2cccc(C)c2n1	none
CCCNC(=O)N1C[C@@H](O)COC[C@@H]2O[C@H](CC(=O)N[C@H]3CCN(Cc4ccccc4)C3)CC[C@H]21	none (no result: PDI turbidity)

Compound activity as filed in PubChem BioAssay.
